{"source": "paper PMC4929832", "about": "(Nature, 2016)", "key": {"[1]": {"target": "ROCK1 (Homo sapiens, UniProt Q13464)", "experiment": "kinase panel", "type": "biochemical"}, "[2]": {"target": "MAPK1 (Homo sapiens, UniProt P28482)", "experiment": "kinase panel", "type": "biochemical"}, "[3]": {"target": "AKT2 (Homo sapiens, UniProt P31751)", "sequence (P31751 whole entry)": "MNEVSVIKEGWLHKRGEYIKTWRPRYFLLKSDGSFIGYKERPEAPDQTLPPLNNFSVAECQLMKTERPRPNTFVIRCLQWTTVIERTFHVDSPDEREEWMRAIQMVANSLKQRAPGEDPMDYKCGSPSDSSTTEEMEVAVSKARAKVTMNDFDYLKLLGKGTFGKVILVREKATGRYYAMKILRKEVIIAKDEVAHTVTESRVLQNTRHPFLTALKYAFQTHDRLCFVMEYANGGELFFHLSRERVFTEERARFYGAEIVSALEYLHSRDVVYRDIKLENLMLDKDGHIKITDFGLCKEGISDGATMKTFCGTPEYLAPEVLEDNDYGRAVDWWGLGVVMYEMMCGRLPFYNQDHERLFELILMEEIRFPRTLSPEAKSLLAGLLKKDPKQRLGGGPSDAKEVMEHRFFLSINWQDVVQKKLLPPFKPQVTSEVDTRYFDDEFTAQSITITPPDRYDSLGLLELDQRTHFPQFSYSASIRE", "experiment": "kinase panel", "type": "biochemical"}, "[4]": {"target": "MARK1 (Homo sapiens, UniProt Q9P0L2)", "experiment": "kinase panel", "type": "biochemical"}, "[5]": {"target": "ALK6 (Homo sapiens, UniProt O00238)", "experiment": "kinase panel", "type": "biochemical"}, "[6]": {"target": "GRK7 (Homo sapiens, UniProt Q8WTQ7)", "sequence (Q8WTQ7 whole entry)": "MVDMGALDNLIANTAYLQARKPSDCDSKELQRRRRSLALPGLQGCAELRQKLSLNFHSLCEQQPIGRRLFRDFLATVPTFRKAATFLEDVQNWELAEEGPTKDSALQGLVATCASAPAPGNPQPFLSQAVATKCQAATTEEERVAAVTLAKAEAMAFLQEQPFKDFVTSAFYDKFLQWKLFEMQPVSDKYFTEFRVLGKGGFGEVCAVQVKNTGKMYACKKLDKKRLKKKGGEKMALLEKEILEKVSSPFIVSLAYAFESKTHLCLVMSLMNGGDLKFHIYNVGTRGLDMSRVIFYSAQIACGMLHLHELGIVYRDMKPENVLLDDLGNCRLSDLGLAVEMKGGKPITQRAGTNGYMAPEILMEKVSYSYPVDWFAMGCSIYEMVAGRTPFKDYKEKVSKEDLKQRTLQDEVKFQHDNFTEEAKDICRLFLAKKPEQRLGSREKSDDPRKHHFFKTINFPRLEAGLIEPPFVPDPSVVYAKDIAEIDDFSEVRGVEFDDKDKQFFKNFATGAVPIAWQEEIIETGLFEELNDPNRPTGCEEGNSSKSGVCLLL", "experiment": "kinase panel", "type": "biochemical"}, "[7]": {"target": "CLK3 (Homo sapiens, UniProt P49761)", "experiment": "kinase panel", "type": "biochemical"}, "[8]": {"target": "PHK-GAMMA1 (Homo sapiens, UniProt Q16816)", "experiment": "kinase panel", "type": "biochemical"}, "[9]": {"target": "CLK4 (Homo sapiens, UniProt Q9HAZ1)", "experiment": "kinase panel", "type": "biochemical"}, "[10]": {"target": "ARG (Homo sapiens, UniProt P42684)", "experiment": "kinase panel", "type": "biochemical"}, "[11]": {"target": "CRAF (Homo sapiens, UniProt P04049)", "experiment": "kinase panel", "type": "biochemical"}, "[12]": {"target": "HCK (Homo sapiens, UniProt P08631)", "experiment": "kinase panel", "type": "biochemical"}, "[13]": {"target": "PI3K-BETA (Homo sapiens, UniProt P42338)", "experiment": "kinase panel", "type": "biochemical"}, "[14]": {"target": "HIPK1 (Homo sapiens, UniProt Q86Z02)", "experiment": "kinase panel", "type": "biochemical"}, "[15]": {"target": "MER (Homo sapiens, UniProt Q12866)", "sequence (Q12866 21-999)": "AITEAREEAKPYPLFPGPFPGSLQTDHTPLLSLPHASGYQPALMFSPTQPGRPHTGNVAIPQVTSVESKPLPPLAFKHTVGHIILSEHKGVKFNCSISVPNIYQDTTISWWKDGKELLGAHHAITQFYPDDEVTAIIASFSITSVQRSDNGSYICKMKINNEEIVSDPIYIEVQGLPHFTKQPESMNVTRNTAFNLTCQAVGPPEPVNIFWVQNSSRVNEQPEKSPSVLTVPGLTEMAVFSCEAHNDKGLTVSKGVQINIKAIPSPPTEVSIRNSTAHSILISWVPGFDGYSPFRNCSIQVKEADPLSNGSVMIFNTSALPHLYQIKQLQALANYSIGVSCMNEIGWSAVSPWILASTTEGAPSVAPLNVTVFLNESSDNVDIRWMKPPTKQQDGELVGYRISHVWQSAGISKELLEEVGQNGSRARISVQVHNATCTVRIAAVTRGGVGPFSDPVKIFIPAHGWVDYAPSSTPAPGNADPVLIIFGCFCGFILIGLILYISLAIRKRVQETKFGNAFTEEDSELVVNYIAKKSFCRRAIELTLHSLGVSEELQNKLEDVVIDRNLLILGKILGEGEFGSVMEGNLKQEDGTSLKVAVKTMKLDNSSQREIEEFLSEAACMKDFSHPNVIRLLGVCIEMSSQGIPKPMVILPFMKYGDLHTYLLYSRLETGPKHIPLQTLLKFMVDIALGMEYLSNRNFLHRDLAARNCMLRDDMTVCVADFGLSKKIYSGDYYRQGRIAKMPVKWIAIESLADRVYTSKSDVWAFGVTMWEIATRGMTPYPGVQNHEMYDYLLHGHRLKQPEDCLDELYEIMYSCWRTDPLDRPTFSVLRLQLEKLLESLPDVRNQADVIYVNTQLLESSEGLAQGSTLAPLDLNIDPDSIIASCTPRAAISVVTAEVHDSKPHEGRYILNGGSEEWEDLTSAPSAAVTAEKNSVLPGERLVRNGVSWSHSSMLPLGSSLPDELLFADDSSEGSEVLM", "experiment": "kinase panel", "type": "biochemical"}, "[16]": {"target": "DAPK3 (Homo sapiens, UniProt O43293)", "experiment": "kinase panel", "type": "biochemical"}, "[17]": {"target": "MET (Homo sapiens, UniProt P08581)", "experiment": "kinase panel", "type": "biochemical"}, "[18]": {"target": "PI3K-GAMMA (Homo sapiens, UniProt P48736)", "experiment": "kinase panel", "type": "biochemical"}, "[19]": {"target": "DDR2 (Homo sapiens, UniProt Q16832)", "experiment": "kinase panel", "type": "biochemical"}, "[20]": {"target": "PIM1 (Homo sapiens, UniProt P11309)", "experiment": "kinase panel", "type": "biochemical"}, "[21]": {"target": "SPHK2 (Homo sapiens, UniProt Q9NRA0)", "sequence (Q9NRA0 whole entry)": "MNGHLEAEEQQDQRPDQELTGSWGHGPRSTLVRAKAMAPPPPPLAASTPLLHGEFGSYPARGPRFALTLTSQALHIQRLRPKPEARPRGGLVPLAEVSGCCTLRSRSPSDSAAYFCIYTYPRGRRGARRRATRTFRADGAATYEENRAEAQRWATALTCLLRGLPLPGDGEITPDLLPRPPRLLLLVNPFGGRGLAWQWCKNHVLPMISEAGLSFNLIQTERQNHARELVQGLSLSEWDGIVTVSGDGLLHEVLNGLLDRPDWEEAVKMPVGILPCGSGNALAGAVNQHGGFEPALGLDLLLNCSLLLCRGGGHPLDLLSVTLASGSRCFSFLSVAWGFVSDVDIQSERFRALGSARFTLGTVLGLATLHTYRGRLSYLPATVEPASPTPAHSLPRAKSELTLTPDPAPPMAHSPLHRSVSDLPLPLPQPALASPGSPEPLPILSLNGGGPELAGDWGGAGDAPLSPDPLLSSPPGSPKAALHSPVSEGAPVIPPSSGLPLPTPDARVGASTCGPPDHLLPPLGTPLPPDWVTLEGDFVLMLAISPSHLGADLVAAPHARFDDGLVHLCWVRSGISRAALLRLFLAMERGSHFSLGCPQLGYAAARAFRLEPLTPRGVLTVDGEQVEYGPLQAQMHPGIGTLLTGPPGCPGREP", "experiment": "kinase panel", "type": "biochemical"}, "[22]": {"target": "PKACB (Homo sapiens, UniProt P22694)", "experiment": "kinase panel", "type": "biochemical"}, "[23]": {"target": "EPH-A1 (Homo sapiens, UniProt P21709)", "experiment": "kinase panel", "type": "biochemical"}, "[24]": {"target": "IRAK1 (Homo sapiens, UniProt P51617)", "sequence (P51617 whole entry)": "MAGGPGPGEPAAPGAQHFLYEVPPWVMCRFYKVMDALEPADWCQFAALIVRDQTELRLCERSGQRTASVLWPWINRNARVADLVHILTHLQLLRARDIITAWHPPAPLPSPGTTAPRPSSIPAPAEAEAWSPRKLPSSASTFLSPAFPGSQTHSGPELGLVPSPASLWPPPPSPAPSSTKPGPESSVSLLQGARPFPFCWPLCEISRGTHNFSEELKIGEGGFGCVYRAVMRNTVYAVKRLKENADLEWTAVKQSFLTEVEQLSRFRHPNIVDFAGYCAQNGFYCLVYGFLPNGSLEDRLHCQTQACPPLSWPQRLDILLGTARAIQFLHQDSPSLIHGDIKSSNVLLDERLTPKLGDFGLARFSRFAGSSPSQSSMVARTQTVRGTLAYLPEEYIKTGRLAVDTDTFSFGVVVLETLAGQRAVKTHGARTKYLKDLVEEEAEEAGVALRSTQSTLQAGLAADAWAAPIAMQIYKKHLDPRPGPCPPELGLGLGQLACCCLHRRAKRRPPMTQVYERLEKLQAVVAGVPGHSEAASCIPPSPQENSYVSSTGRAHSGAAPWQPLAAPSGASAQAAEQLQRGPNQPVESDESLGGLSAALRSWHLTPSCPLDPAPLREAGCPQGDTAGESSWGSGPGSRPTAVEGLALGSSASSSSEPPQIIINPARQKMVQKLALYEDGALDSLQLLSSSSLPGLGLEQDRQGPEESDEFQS", "experiment": "kinase panel", "type": "biochemical"}, "[25]": {"target": "IRR (Homo sapiens, UniProt P14616)", "experiment": "kinase panel", "type": "biochemical"}, "[26]": {"target": "MST4 (Homo sapiens, UniProt Q9P289)", "experiment": "kinase panel", "type": "biochemical"}, "[27]": {"target": "TAOK2 (Homo sapiens, UniProt Q9UL54)", "experiment": "kinase panel", "type": "biochemical"}, "[28]": {"target": "EPH-A5 (Homo sapiens, UniProt P54756)", "sequence (P54756 25-1037)": "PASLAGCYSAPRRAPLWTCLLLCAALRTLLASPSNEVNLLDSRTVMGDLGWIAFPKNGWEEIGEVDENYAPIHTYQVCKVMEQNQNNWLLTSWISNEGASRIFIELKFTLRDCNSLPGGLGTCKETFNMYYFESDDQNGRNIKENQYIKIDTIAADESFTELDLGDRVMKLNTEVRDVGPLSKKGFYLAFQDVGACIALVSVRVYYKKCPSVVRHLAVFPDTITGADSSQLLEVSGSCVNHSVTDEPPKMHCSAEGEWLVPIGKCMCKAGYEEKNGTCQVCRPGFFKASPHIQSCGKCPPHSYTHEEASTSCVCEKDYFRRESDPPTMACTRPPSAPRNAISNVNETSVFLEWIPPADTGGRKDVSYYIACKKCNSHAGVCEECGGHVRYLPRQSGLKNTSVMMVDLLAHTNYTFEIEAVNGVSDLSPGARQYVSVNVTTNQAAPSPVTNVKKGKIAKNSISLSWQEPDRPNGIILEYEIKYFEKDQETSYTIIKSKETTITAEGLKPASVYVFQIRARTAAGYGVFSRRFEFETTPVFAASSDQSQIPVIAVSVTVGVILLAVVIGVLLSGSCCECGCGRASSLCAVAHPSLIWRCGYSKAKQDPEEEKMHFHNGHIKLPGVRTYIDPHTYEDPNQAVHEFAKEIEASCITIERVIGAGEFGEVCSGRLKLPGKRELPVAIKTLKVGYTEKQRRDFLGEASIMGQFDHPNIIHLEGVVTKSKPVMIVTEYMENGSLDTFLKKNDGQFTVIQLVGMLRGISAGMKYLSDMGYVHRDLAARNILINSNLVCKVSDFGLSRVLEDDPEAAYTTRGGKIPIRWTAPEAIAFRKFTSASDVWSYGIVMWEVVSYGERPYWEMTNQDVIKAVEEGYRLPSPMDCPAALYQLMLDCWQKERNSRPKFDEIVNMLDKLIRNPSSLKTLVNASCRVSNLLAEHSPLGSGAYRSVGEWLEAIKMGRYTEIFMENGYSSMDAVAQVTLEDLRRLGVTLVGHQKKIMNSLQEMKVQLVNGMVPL", "experiment": "kinase panel", "type": "biochemical"}, "[29]": {"target": "PKC-THETA (Homo sapiens, UniProt Q04759)", "experiment": "kinase panel", "type": "biochemical"}, "[30]": {"target": "CAMK2B (Homo sapiens, UniProt Q13554)", "experiment": "kinase panel", "type": "biochemical"}, "[31]": {"target": "NDR1 (Homo sapiens, UniProt Q15208)", "sequence (Q15208 whole entry)": "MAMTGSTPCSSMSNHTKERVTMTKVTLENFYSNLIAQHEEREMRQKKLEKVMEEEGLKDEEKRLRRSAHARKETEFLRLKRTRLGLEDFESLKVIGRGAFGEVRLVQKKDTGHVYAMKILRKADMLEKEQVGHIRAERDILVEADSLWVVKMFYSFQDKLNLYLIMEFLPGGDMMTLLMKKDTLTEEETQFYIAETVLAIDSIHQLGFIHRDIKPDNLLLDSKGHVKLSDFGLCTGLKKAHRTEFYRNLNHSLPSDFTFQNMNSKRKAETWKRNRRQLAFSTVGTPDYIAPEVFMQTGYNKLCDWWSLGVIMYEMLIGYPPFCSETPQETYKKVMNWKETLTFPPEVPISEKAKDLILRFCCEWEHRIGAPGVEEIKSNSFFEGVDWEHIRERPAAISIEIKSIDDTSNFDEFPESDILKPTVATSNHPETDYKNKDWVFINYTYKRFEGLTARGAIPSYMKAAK", "experiment": "kinase panel", "type": "biochemical"}, "[32]": {"target": "EPH-B4 (Homo sapiens, UniProt P54760)", "experiment": "kinase panel", "type": "biochemical"}, "[33]": {"target": "ERB-B2 (Homo sapiens, UniProt P04626)", "experiment": "kinase panel", "type": "biochemical"}, "[34]": {"target": "TNK2 (Homo sapiens, UniProt Q07912)", "experiment": "kinase panel", "type": "biochemical"}, "[35]": {"target": "FGFR1 (Homo sapiens, UniProt P11362)", "experiment": "kinase panel", "type": "biochemical"}, "[36]": {"target": "P70S6K2 (Homo sapiens, UniProt Q9UBS0)", "experiment": "kinase panel", "type": "biochemical"}, "[37]": {"target": "FLT-1 (Homo sapiens, UniProt P17948)", "experiment": "kinase panel", "type": "biochemical"}, "[38]": {"target": "H1 receptor (Homo sapiens, UniProt P35367)", "experiment": "H1 receptor calcium assay", "type": "cell-based"}, "[39]": {"target": "Melanocortin MC3 receptor (Homo sapiens, UniProt P41968)", "experiment": "Melanocortin MC3 receptor binding assay"}, "[40]": {"target": "PPARgamma Receptor (Homo sapiens, UniProt P37231)", "experiment": "PPARgamma Receptor antagonist assay", "type": "cell-based"}, "[41]": {"experiment": "Mouse pharmacokinetic studies", "type": "in vivo", "details": "20 mg/kg"}, "[42]": {"system": "exon19del/T790M EGFR mutant lung tumors (genetically engineered mice)", "experiment": "Mouse efficacy study, tumor volume by MRI", "type": "in vivo", "details": "EAI045 60 mg/kg with cetuximab 1 mg I.P. every other day", "how_it_was_run": "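Transgenic lung tumors were induced at 6 weeks of age: exon19del/T790M mice by doxycycline diet, L858R/T790M/C797S mice by intranasal Ad-Cre. The test compound in 10% NMP/90% PEG-300 was given at 60 mg/kg daily by oral gavage. […] MRI ran at baseline and every 2 weeks, and tumor volume was quantified in 3D at 4 weeks. Cohorts were non-blinded and not randomized.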"}}, "note": "pIC50: −log10 of the molar value.", "data": [{"smiles": "O=C(Nc1nccs1)C(c1cc(F)ccc1O)N1Cc2ccccc2C1=O", "note": "(stereo not shown) [EAI045, 2-(5-fluoro-2-hydroxyphenyl)-2-(1-oxo-2,3-dihydro-1H-isoindol-2-yl)-N-(1,3-thiazol-2-yl)acetamide]", "values": [{"measurement": "inhibition at 1 µM", "setting": "[1]", "value": 0, "unit": "%"}, {"measurement": "inhibition at 1 µM", "setting": "[2]", "value": 0, "unit": "%"}, {"measurement": "inhibition at 1 µM", "setting": "[3]", "value": 0, "unit": "%"}, {"measurement": "inhibition at 1 µM", "setting": "[4]", "value": 0, "unit": "%"}, {"measurement": "inhibition at 1 µM", "setting": "[5]", "value": 0, "unit": "%"}, {"measurement": "inhibition at 1 µM", "setting": "[6]", "value": 0, "unit": "%"}, {"measurement": "inhibition at 1 µM", "setting": "[7]", "value": 0, "unit": "%"}, {"measurement": "inhibition at 1 µM", "setting": "[8]", "value": 0, "unit": "%"}, {"measurement": "inhibition at 1 µM", "setting": "[9]", "value": 0, "unit": "%"}, {"measurement": "inhibition at 1 µM", "setting": "[10]", "value": 2, "unit": "%"}, {"measurement": "inhibition at 1 µM", "setting": "[11]", "value": 0, "unit": "%"}, {"measurement": "inhibition at 1 µM", "setting": "[12]", "value": 0, "unit": "%"}, {"measurement": "inhibition at 1 µM", "setting": "[13]", "value": 0, "unit": "%"}, {"measurement": "inhibition at 1 µM", "setting": "[14]", "value": 1, "unit": "%"}, {"measurement": "inhibition at 1 µM", "setting": "[15]", "value": 8, "unit": "%"}, {"measurement": "inhibition at 1 µM", "setting": "[16]", "value": 1, "unit": "%"}, {"measurement": "inhibition at 1 µM", "setting": "[17]", "value": 0, "unit": "%"}, {"measurement": "inhibition at 1 µM", "setting": "[18]", "value": 0, "unit": "%"}, {"measurement": "inhibition at 1 µM", "setting": "[19]", "value": 4, "unit": "%"}, {"measurement": "inhibition at 1 µM", "setting": "[20]", "value": 0, "unit": "%"}, {"measurement": "inhibition at 1 µM", "setting": "[21]", "value": 0, "unit": "%"}, {"measurement": "inhibition at 1 µM", "setting": "[22]", "value": 0, "unit": "%"}, {"measurement": "inhibition at 1 µM", "setting": "[23]", "value": 0, "unit": "%"}, {"measurement": "inhibition at 1 µM", "setting": "[24]", "value": 4, "unit": "%"}, {"measurement": "inhibition at 1 µM", "setting": "[25]", "value": 0, "unit": "%"}, {"measurement": "inhibition at 1 µM", "setting": "[26]", "value": 0, "unit": "%"}, {"measurement": "inhibition at 1 µM", "setting": "[27]", "value": 0, "unit": "%"}, {"measurement": "inhibition at 1 µM", "setting": "[28]", "value": 4, "unit": "%"}, {"measurement": "inhibition at 1 µM", "setting": "[29]", "value": 0, "unit": "%"}, {"measurement": "inhibition at 1 µM", "setting": "[30]", "value": 0, "unit": "%"}, {"measurement": "inhibition at 1 µM", "setting": "[31]", "value": 2, "unit": "%"}, {"measurement": "inhibition at 1 µM", "setting": "[32]", "value": 0, "unit": "%"}, {"measurement": "inhibition at 1 µM", "setting": "[33]", "value": 4, "unit": "%"}, {"measurement": "inhibition at 1 µM", "setting": "[34]", "value": 2, "unit": "%"}, {"measurement": "inhibition at 1 µM", "setting": "[35]", "value": 5, "unit": "%"}, {"measurement": "inhibition at 1 µM", "setting": "[36]", "value": 0, "unit": "%"}, {"measurement": "inhibition at 1 µM", "setting": "[37]", "value": 8, "unit": "%"}, {"measurement": "pIC50", "setting": "[38]", "value": "< 4.52"}, {"measurement": "pIC50", "setting": "[39]", "value": "< 4.52"}, {"measurement": "pIC50", "setting": "[40]", "value": "< 4.52"}, {"measurement": "maximal plasma concentration", "setting": "[41]", "value": 0.57, "unit": "µM"}, {"measurement": "half-life", "setting": "[41]; plasma, oral", "value": 129, "unit": "min"}, {"measurement": "tumor response", "setting": "[42]", "value": "failed to respond"}]}]}
